According to ChEMBL document CHEMBL1133968, “Glutamyl-gamma-boronate inhibitors of bacterial Glu-tRNA(Gln) amidotransferase” (Bioorg Med Chem Lett, 2001):
Values after ≈ are worked out from the molar mass of the structure shown.

Legend:
[1] = Tested for mammalian cellular toxicity expressed as IC50; format: functional
Enterococcus faecalis = experiment: Tested for minimal growth inhibitory concentration against […] ATCC 29212; format: functional
Streptococcus pyogenes = experiment: Tested for minimal growth inhibitory concentration against Streptococcus pyogenes ATCC 13709; format: functional
Escherichia coli [2] = experiment: Minimum inhibitory concentration against Escherichia coli strain tolC; format: functional
Staphylococcus aureus [3] = experiment: Tested for minimal growth inhibitory concentration against Staphylococcus aureus ATCC 29213; format: functional
Helicobacter pylori = experiment: Tested for minimal growth inhibitory concentration against Helicobacter pylori ATCC 43629; format: functional
How it was run: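 Broth dilution in Brain–Heart Infusion broth with 0.25% yeast extract and 10% horse serum. Inoculum was 6×10⁵ CFU per well, incubated 72 h at 37 °C under 10% CO₂. Highest concentration tested was 64. NCCLS-recommended control antibiotics tracked strain performance.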

[4] = molecular target: T1, Aspartyl/glutamyl-tRNA(Asn/Gln) amidotransferase subunit A (Streptococcus pyogenes serotype M1, UniProt Q99YC0); experiment: In vitro inhibitory concentration against transferase activity of bacterial Glu-tRNA-Gln […] (Glu-AdT)
T1 sequence (Q99YC0 whole entry, looked up): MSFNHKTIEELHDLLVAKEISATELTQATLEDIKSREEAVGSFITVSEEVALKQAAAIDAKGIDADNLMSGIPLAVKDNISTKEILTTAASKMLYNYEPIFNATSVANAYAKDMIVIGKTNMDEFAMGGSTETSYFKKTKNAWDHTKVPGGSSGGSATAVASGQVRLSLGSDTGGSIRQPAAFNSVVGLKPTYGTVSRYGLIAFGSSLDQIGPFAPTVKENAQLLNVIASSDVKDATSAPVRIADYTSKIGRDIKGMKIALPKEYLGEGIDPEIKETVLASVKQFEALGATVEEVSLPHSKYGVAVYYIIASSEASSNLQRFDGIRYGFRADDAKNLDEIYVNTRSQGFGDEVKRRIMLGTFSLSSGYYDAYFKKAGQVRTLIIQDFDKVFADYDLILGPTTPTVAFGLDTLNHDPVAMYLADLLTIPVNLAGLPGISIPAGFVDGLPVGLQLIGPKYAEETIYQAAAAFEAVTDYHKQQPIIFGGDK
How it was run: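 S. pyogenes Glu-AdT, Gln-dependent transferase reaction. Substrates were Glu-tRNAGln at >10×Km, ATP at 2×Km and Gln at 0.5×Km. Inhibitor titrated over […]. Enzyme pre-incubated 15 min with inhibitor, Glu-tRNAGln and ATP, then started with Gln. Buffer was 50 mM HEPES, 25 mM MgCl₂, 15 mM KCl, 1% DMSO, pH 7. IC50 determined in duplicate.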

Escherichia coli [5] = experiment: Minimum inhibitory concentration against Escherichia coli strain SM101; format: functional
[6] = molecular target: T1, Aspartyl/glutamyl-tRNA(Asn/Gln) amidotransferase subunit A; experiment: In vitro inhibitory concentration against Glutaminase activity of bacterial Glu-tRNA-Gln […] (Glu-AdT)
How it was run: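 S. pyogenes Glu-AdT, glutaminase-only reaction with no ATP or tRNA. Gln at 2×Km. Inhibitor titrated over […]. Enzyme pre-incubated 15 min with inhibitor, then started with Gln. Reaction buffer was 50 mM HEPES, 25 mM MgCl₂, 15 mM KCl, 1% DMSO, pH 7. IC50 determined in duplicate.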

Streptococcus pneumoniae = experiment: Tested for minimal growth inhibitory concentration against Streptococcus pneumoniae ATCC 49619; format: functional
Staphylococcus aureus [7] = experiment: Tested for minimal growth inhibitory concentration against Staphylococcus aureus ATCC 25923; format: functional
Staphylococcus carnosus = experiment: Tested for minimal growth inhibitory concentration against Staphylococcus carnosus ATCC 51365; format: functional
[8] = system: Staphylococcus epidermidis; experiment: Tested for minimal growth inhibitory concentration against Staphylococcus epidermidis ATCC 12228; format: functional
[9] = system: Staphylococcus epidermidis; experiment: Tested for minimal growth inhibitory concentration against Staphylococcus epidermidis ATCC 51625; format: functional
Staphylococcus aureus [10] = experiment: Tested for minimal growth inhibitory concentration against Staphylococcus aureus ATCC 4330; format: functional

With `COC(=O)[C@H](CCB1O[C@@]2(C)CCC3C[C@@]2(O1)C3(C)C)NC(=O)OCc1ccccc1` the IC50 [1] was > 100 µM, the MIC (Enterococcus faecalis) was > 64 µg/mL and the MIC (Streptococcus pyogenes) was 64 µg/mL (≈ 149 µM). The MIC (Escherichia coli [2]) was > 64 µg/mL, the MIC (Staphylococcus aureus [3]) was > 64 µg/mL and the MIC (Helicobacter pylori) was 32 µg/mL (≈ 74.5 µM). The IC50 [4] was > 20 µM, the MIC (Escherichia coli [5]) was > 64 µg/mL and the IC50 [6] was > 80 µM.

For `CC1(C)C2CC[C@]3(C)OB(CCC[C@H](NC(=O)OCc4ccccc4)C(=O)O)O[C@]13C2`, the IC50 [4] was > 20 µM and the IC50 [6] was > 80 µM.

In the case of `CC1(C)C2CC[C@]3(C)OB(CCC[C@H](N)C(=O)O)O[C@]13C2`, the IC50 [4] is reported as > 20 µM and the IC50 [6] is reported as > 80 µM.

For `COC(=O)[C@H](CCCB1O[C@@]2(C)CCC3C[C@@]2(O1)C3(C)C)NC(=O)OCc1ccccc1`, the IC50 [4] was > 20 µM and the IC50 [6] was > 80 µM.

With `CC1(C)C2CC[C@]3(C)OB(CC[C@H](NC(=O)OCc4ccccc4)C(=O)O)O[C@]13C2` the IC50 [1] was > 100 µM, the MIC (Enterococcus faecalis) was > 64 µg/mL and the MIC (Streptococcus pyogenes) was > 64 µg/mL. The MIC (Escherichia coli [2]) was > 64 µg/mL, the MIC (Staphylococcus aureus [3]) was > 64 µg/mL and the MIC (Helicobacter pylori) was > 64 µg/mL. For the same compound, the MIC (Escherichia coli [5]) was > 64 µg/mL and the IC50 [6] was > 80 µM.

For `CC1(C)C2CC[C@]3(C)OB(CC[C@H](NC(=O)CN)C(=O)O)O[C@]13C2`, the MIC (Enterococcus faecalis) was 8 µg/mL (≈ 23.7 µM), the MIC (Streptococcus pyogenes) was > 64 µg/mL and the MIC (Escherichia coli [2]) was > 64 µg/mL. For the same compound, the MIC (Staphylococcus aureus [3]) was > 64 µg/mL, the MIC (Streptococcus pneumoniae) was > 64 µg/mL and the IC50 [4] was > 20 µM. The MIC (Escherichia coli [5]) was > 64 µg/mL and the IC50 [6] was > 80 µM.

For `CC(C)(C)OC(=O)NCCCB1O[C@@]2(C)CCC3C[C@@]2(O1)C3(C)C`, the MIC (Enterococcus faecalis) was > 64 µg/mL, the MIC (Streptococcus pyogenes) was > 64 µg/mL and the MIC (Escherichia coli [2]) was 8 µg/mL (≈ 23.7 µM). The MIC (Staphylococcus aureus [3]) was > 64 µg/mL, the MIC (Helicobacter pylori) was > 64 µg/mL and the IC50 [4] was > 20 µM. For the same compound, the MIC (Escherichia coli [5]) was 8 µg/mL (≈ 23.7 µM) and the IC50 [6] was > 80 µM.

With `CC(C)(C)OC(=O)[C@@H](N)CCB1O[C@@]2(C)CCC3C[C@@]2(O1)C3(C)C` the IC50 [1] was > 100 µM, the MIC (Enterococcus faecalis) was > 64 µg/mL and the MIC (Streptococcus pyogenes) was > 64 µg/mL. For the same compound, the MIC (Escherichia coli [2]) was 8 µg/mL (≈ 23.7 µM), the MIC (Staphylococcus aureus [3]) was > 64 µg/mL and the MIC (Helicobacter pylori) was > 64 µg/mL. The MIC (Escherichia coli [5]) was 8 µg/mL (≈ 23.7 µM) and the IC50 [6] was > 80 µM.

For `CNC(=O)CNC(=O)[C@@H](N)CCB1O[C@@]2(C)CCC3C[C@@]2(O1)C3(C)C`, the MIC (Staphylococcus aureus [7]) was > 64 µg/mL, the MIC (Staphylococcus carnosus) was > 64 µg/mL and the MIC (Enterococcus faecalis) was 16 µg/mL (≈ 45.6 µM). The MIC (Streptococcus pyogenes) was 8 µg/mL (≈ 22.8 µM), the MIC [8] was > 64 µg/mL and the MIC [9] was > 64 µg/mL. For the same compound, the MIC (Staphylococcus aureus [3]) was > 64 µg/mL, the MIC (Streptococcus pneumoniae) was 16 µg/mL (≈ 45.6 µM) and the MIC (Helicobacter pylori) was 16 µg/mL (≈ 45.6 µM). For the same compound, the IC50 [4] was 20 µM, the IC50 [6] was 40 µM and the MIC (Staphylococcus aureus [10]) was > 64 µg/mL.

In the case of `CC1(C)C2CC[C@]3(C)OB(CCCN)O[C@]13C2`, the IC50 [1] is reported as > 100 µM, the MIC (Enterococcus faecalis) is reported as > 64 µg/mL and the MIC (Escherichia coli [2]) is reported as > 64 µg/mL. For the same compound, the MIC (Staphylococcus aureus [3]) was > 64 µg/mL, the MIC (Helicobacter pylori) was > 64 µg/mL and the IC50 [4] was > 20 µM. The MIC (Escherichia coli [5]) was > 64 µg/mL and the IC50 [6] was > 80 µM.
